This excerpt belongs to a sample that is enriched for hits.
XBP1 UPR activ: adaptive UPR (XBP1) activation; CHO-XBP1 luciferase reporter, IRE1-XBP1 UPR activation, luminescence; percent of tunicamycin response, DMSO as zero; activation, % at 20 µM; actives 0.33% (n = 330,000); AID 463104;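 active = versus positive control, 20 µM dose yields 30% or more activation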;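 also: 100% = tunicamycin at 10 µg/mL and 0% = DMSO only wells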
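incubation = overnight seeding at 37 °C, 6 h compound treatment at 37 °C | assay system = CHO-XBP1 cells stably carrying IRE1-XBP1-driven luciferase reporter | input = 1000 cells per well | detection = luciferase luminescence | dosing = single point, 20 µM final compound, 1% DMSO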
CHOP inh: inhibitors of CHOP induction in ER stress response. CHO-K1 CHOP-promoter luciferase, tunicamycin-induced, 15-18 h. inhibition, % at 10 µM. actives 3.8% (n = 220,000). AID 2732;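 active = compounds that reduced the stress-induced luciferase reporter signal by more than about 70% of percent inhibition, limit read from the data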;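 also: 0% = tunicamycin plus vehicle and 100% = wells without tunicamycin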
A1 inh: inhibitors of the anti-apoptotic protein A1, read as caspase activation. actives 0.066% (n = 330,000). MEF A1-2A-BIM cells, Caspase-Glo 3/7 luminescence, 3 h; percent of clofoctol response, vehicle zero. AID 2462. caspase activation, % (concentration not given with the values);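 active = over half of replicate activation scores above 10%, or exactly half above 10 with the replicate mean above 10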
UPR CHOP act: activators of apoptotic arm of unfolded protein response (CHOP); activation, % at 10 µM; AID 449763; actives 0.34% (n = 330,000); CHO-CHOP luciferase reporter, UPR activation, luminescence; percent of tunicamycin response over DMSO baseline;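 active = at 10 µM dose, activation of 40% or more, normalized to positive control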;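 also: 100% = tunicamycin at 10 µg/mL and 0% = DMSO alone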
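Evaluation: % reporter activation, DMSO baseline versus tunicamycin full activation; System: CHO-CHOP luciferase reporter cell line; Input: 500 cells/well; Incubation: 6 h compound treatment, 37 °C; Measured by: Steady-Glo luciferase luminescence; Dosing: one dose, 10 µM in 0.5% DMSO; Buffer or medium: F12 medium, 10% FBS; Benchmarks: positive tunicamycin 10 µg/mL, negative DMSO alone.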
* marks the source's active call; other numbers are inactive results.

For CCOC(=O)N1CCN(S(=O)(=O)c2ccc(C(=O)Nc3nc4ccc(F)cc4s3)cc2)CC1 the results were XBP1 UPR activ 26, CHOP inh 84*, A1 inh 1 and UPR CHOP act 6.
`Cc1cc2c(N=NC(=O)CCc3ccccc3)c(O)[nH]c2cc1Br` gave XBP1 UPR activ -3, CHOP inh 83*, A1 inh -1 and UPR CHOP act -1.
`CN(C)c1ccc(NC(=O)Nc2cccc3ccccc23)cc1` gave XBP1 UPR activ -2, CHOP inh 86*, A1 inh -1 and UPR CHOP act 5.
`CN(C)S(=O)(=O)c1ccc(NC(=O)C2CC(=O)N(Cc3ccccc3Cl)C2)cc1` (stereo not drawn) gave XBP1 UPR activ -6, A1 inh 0 and UPR CHOP act -1.
CNC(=O)/C=C1\NC(C)(C)Cc2c1ccc1ccccc21 was read as XBP1 UPR activ 4, CHOP inh 37, A1 inh 1 and UPR CHOP act 2.
COc1ccc(N=C2C(=O)N3c4c(cccc42)C(C)=CC3(C)C)cc1 was read as XBP1 UPR activ 3, CHOP inh 79*, A1 inh 1 and UPR CHOP act 1.
`O=C(/C=C\Nc1ccc2c(c1)OCO2)c1ccccn1` gave XBP1 UPR activ -11, CHOP inh 95*, A1 inh 0 and UPR CHOP act -10.
For CCOc1cc(-c2nc(-c3ccccc3OC)no2)cc(OCC)c1OCC the results were XBP1 UPR activ 1, CHOP inh 76*, A1 inh 1 and UPR CHOP act -1.
Screening CC1(c2ccc(OC(F)F)cc2)NC(=O)N(CC(=O)c2ccc3c(c2)OCO3)C1=O (stereo not drawn) returned XBP1 UPR activ -3, A1 inh 1 and UPR CHOP act 1.
For O=C(COc1ccc(Cl)cc1)Nc1cc(NC(=O)COc2ccc(Cl)cc2)cc(C(=O)O)c1 the results were XBP1 UPR activ -4, A1 inh -1 and UPR CHOP act 2.
COc1ccc(N2CCN(C(=O)COCc3cc(-c4ccc5c(c4)OCO5)on3)CC2)cc1 was read as XBP1 UPR activ -2, A1 inh -1 and UPR CHOP act 1.
Screening N#Cc1ccccc1NC(=O)C1SC(=Nc2ccccc2)C(C(=O)Nc2ccc(Cl)cc2)=C1N (stereo not drawn) returned XBP1 UPR activ -1, CHOP inh 100*, A1 inh 0 and UPR CHOP act 6.
`CCOC(=O)c1c(C)[nH]c(N=Nc2ccc(C)cc2)c1C` gave XBP1 UPR activ 12, CHOP inh 91*, A1 inh 0 and UPR CHOP act 5.
For COc1ccc(Cn2c(C)c(C)c(C#N)c2NC(=O)Nc2cccc(Cl)c2)cc1 the results were XBP1 UPR activ 13, CHOP inh 81*, A1 inh 0 and UPR CHOP act 1.
For COc1ccc(-c2cccc(NC(=O)COc3ccc(Cl)cc3)c2)nn1 the results were XBP1 UPR activ -1, A1 inh 0 and UPR CHOP act -1.
`O=C(CNC(=O)c1cccc(S(=O)(=O)N2CCc3ccccc32)c1)Nc1ccc(F)c(F)c1F` gave XBP1 UPR activ -5 and UPR CHOP act 0.
Cc1ccc2nc(-c3ccc(NC(=O)CCS(=O)(=O)c4ccccc4)cc3)sc2c1 was read as XBP1 UPR activ -3, CHOP inh 82*, A1 inh -6 and UPR CHOP act -4.
CCOc1cccc2cc(-c3csc(NC(=O)CCC(=O)NCCCN4CCC(C)CC4)n3)c(=O)oc12 was read as XBP1 UPR activ 3, CHOP inh -8, A1 inh -5 and UPR CHOP act 5.
For O=C(O)c1cccc(NC(=O)c2ccc3c(c2)C(=O)N(CC2CCCO2)C3=O)c1 (stereo not drawn) the results were XBP1 UPR activ -1, CHOP inh 40, A1 inh -5 and UPR CHOP act -3.
CCCCSc1nnc(-c2ccccc2)c2ccccc12 was read as XBP1 UPR activ 5, CHOP inh 82*, A1 inh 0 and UPR CHOP act 0.
COc1ccc(NS(=O)(=O)c2cccc(C(=O)NCc3ccccc3CN3CCCC3)c2)cc1 was read as XBP1 UPR activ -4, A1 inh 0 and UPR CHOP act 0.
For Cc1ccc(C2CC(=O)Oc3cc(C)c(Br)c(C)c32)cc1 (stereo not drawn) the results were XBP1 UPR activ -1 and UPR CHOP act 1.
Screening Cc1cc(N2CCN(c3ccccc3)CC2)nc(NCc2ccccc2)n1 returned XBP1 UPR activ 1, CHOP inh 88*, A1 inh -1 and UPR CHOP act 0.
For N/C(=N\OC(=O)c1cc(-c2ccccc2)nc2ccccc12)c1ccccn1 the results were XBP1 UPR activ 8, CHOP inh 74*, A1 inh 1 and UPR CHOP act 2.
Screening CCC1Oc2ccc(C)cc2N(Cc2cccc(C)c2)C1=O (stereo not drawn) returned XBP1 UPR activ -1, CHOP inh 96*, A1 inh 1 and UPR CHOP act 0.
For CC(C)(C)OC(=O)NCc1ccc(CNC(=O)c2nc[nH]c2C(=O)N2CCc3ccccc3C2)cc1 the results were XBP1 UPR activ 0, A1 inh 1 and UPR CHOP act 4.
For Cc1cc(C)c(OCC(=O)N/N=C/c2ccc3c(c2)OCO3)c(C)c1 the results were XBP1 UPR activ 1, CHOP inh 73*, A1 inh 0 and UPR CHOP act -1.
COc1cc(OC)c(C2Nc3cccc4cccc(c34)N2)c(OC)c1 was read as XBP1 UPR activ 13, A1 inh 0 and UPR CHOP act -1.
Screening CCOc1ccc(Br)cc1C(=O)Nc1ccc(C(=O)NCC(C)C)cc1 returned XBP1 UPR activ 5, CHOP inh 83*, A1 inh 1 and UPR CHOP act 0.
COc1ccccc1NC(=O)NCc1ccc2c(c1)OCO2 was read as XBP1 UPR activ 1, CHOP inh 20 and UPR CHOP act 3.
Cc1cc(/C=C2\SC(=Nc3ccc(F)cc3)NC2=O)c(C)n1-c1ccc(S(N)(=O)=O)cc1 was read as XBP1 UPR activ 4, CHOP inh 77*, A1 inh 1 and UPR CHOP act -2.
For Cc1c(NC(=O)Cn2[nH]c(=O)c3ccccc3c2=O)c(=O)n(-c2ccccc2)n1C the results were XBP1 UPR activ -3, CHOP inh -2, A1 inh 1 and UPR CHOP act -5.
For O=C(CSc1nnc(Cc2ccccc2)n1Cc1ccco1)NC12CC3CC(CC(C3)C1)C2 the results were XBP1 UPR activ 0, CHOP inh 72*, A1 inh 1 and UPR CHOP act 0.

Compound activity (PubChem)
